Data set [1] can be described thus: Metabolic stability in human liver microsomes assessed as parent compound remaining after 180 mins by LC-MS analysis relative to control. It counts as ADME, Microsome. The following applies: read-out: Stability.
Data set [2] in a line: Drug metabolism in RjOrl:Swiss CD-1 mouse assessed as ratio of compound to N-(4-(4-(4-Fluorophenyl)-2-(methylsulfinyl)-1H-imidazol-5-yl)pyridin-2-yl)cyclopropanecarboxamide metabolite level at 10 mg/kg, iv administered as single dose measured after 10 mins by LC-MS analysis. It counts as ADME, organism-based. As to conditions: in vivo. In a few lines:
(§1)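 Adult male RjOrl:Swiss CD-1 mice got one intravenous dose of 10 mg/kg. Plasma was sampled at 10, 30 and 120 min. After the last sample the mice were sacrificed and brains dissected. Blood and brain samples were prepared and analysed by LC-MS for parent and sulfoxide metabolite; brain levels reported as ng/g.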

The target in data set [3] is T1, Glycogen synthase kinase-3 beta (Homo sapiens, UniProt P49841). The data set can be described thus: Competitive inhibition of human recombinant full length GSK3beta using YRRAAVPPSPSLSRHSSPHQ(pS)EDEEE as substrate preincubated with enzyme for 10 mins followed by substrate and 25 uM ATP addition measured after 60 mins by ADP-Glo luminescence assay. In a few lines:
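Compounds in serial dilutions were preincubated with kinase for 10 min at rt. Substrate/ATP was then added and the reaction ran 60 min at rt. ADP-Glo reagent 60 min, detection reagent 30 min, then luminescence read (500 ms integration).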

For data set [4], the target named is T1, Glycogen synthase kinase-3 beta. Put plainly: Competitive inhibition of human recombinant full length GSK3beta using YRRAAVPPSPSLSRHSSPHQ(pS)EDEEE as substrate preincubated with enzyme for 10 mins followed by substrate and 100 uM ATP addition measured after 60 mins by ADP-Glo luminescence assay. The essentials: (§2)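 Recombinant human GSK3β at 0.58 ng/µL with 0.2 µg/µL substrate G50-58; ATP at 25 µM, 100 µM or 500 µM, each as its line states. Compounds in serial dilutions were preincubated with kinase for 10 min at rt. Substrate/ATP was then added and the reaction ran 60 min at rt. ADP-Glo reagent 60 min, detection reagent 30 min, then luminescence read (500 ms integration).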
(In general: In ADP-Glo the light output rises with the ADP produced.)

The nature of data set [5]: Drug metabolism in human liver microsomes assessed as N-(4-(4-(4-Fluorophenyl)-2-(methylsulfinyl)-1H-imidazol-5-yl)pyridin-2-yl)cyclopropanecarboxamide metabolite formation by measuring half life by LC-MS analysis. The class given is ADME, Microsome. The essentials:
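Incubation with human liver microsomes for up to 4 h. Remaining parent and sulfoxide metabolite formation were followed over time, giving a half-life for the oxidation.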
(Liver microsomes are a subcellular fraction often used to study metabolism.)

A further data set addresses CYP2C9 (Homo sapiens, UniProt P11712). Put plainly: Inhibition of human recombinant CYP2C9 expressed in baculovirus infected insect cells using OOMR as substrate at 10 uM in presence of NADPH by fluorimetric analysis relative to control. The following applies: probe OOMR. The class given is ADME.
Data set [6] is described as follows: Metabolic stability in human liver microsomes assessed as parent compound remaining after 120 mins by LC-MS analysis relative to control. The following applies: read-out: Stability. It counts as ADME, Microsome.
The nature of data set [7]: Metabolic stability in human liver microsomes assessed as parent compound remaining after 60 mins by LC-MS analysis relative to control. It counts as ADME, Microsome. As to conditions: read-out: Stability.
Another data set has as its target CYP2D6 (Homo sapiens, UniProt P10635). Put plainly: Inhibition of human recombinant CYP2D6 expressed in baculovirus infected insect cells using EOMCC as substrate at 10 uM in presence of NADPH by fluorimetric analysis relative to control. The following applies: probe EOMCC. It counts as ADME.
Data set [8] can be described thus: Metabolic stability in human liver microsomes assessed as parent compound remaining after 20 mins by LC-MS analysis relative to control. It counts as ADME, Microsome. As to conditions: read-out: Stability.
The nature of data set [9]: Drug metabolism in RjOrl:Swiss CD-1 mouse at 10 mg/kg, iv administered as single dose measured after 2 hrs by LC-MS relative to control. It counts as ADME, organism-based. The following applies: in vivo. The essentials:
as §1

The target of the next data set is CYP1A2 (Homo sapiens, UniProt P05177). Put plainly: Inhibition of human recombinant CYP1A2 expressed in baculovirus infected insect cells using 3-cyano-7-ethoxycoumarin as substrate at 10 uM in presence of NADPH by fluorimetric analysis relative to control. The class given is ADME. The following applies: probe 3-cyano-7-ethoxycoumarin.
For data set [10], the target named is T1, Glycogen synthase kinase-3 beta. Put plainly: Competitive inhibition of human recombinant full length GSK3beta using YRRAAVPPSPSLSRHSSPHQ(pS)EDEEE as substrate preincubated with enzyme for 10 mins followed by substrate and 500 uM ATP addition measured after 60 mins by ADP-Glo luminescence assay. In a few lines: as §2
A further data set addresses Cytochrome P450 2C19 (Homo sapiens, UniProt P33261). Put plainly: Inhibition of human recombinant CYP2C19 expressed in baculovirus infected insect cells using EOMCC as substrate in presence of NADPH by fluorimetric analysis relative to control. It counts as ADME. As to conditions: recombinant enzyme.
For data set [11], the target named is Mitogen-activated protein kinase 14 (Homo sapiens, UniProt Q16539). Put plainly: Inhibition of p38alpha MAPK (unknown origin) using ATF-2 as substrate after 1 hr by ELISA.
Data set [12] in a line: Metabolic stability in human liver microsomes assessed as parent compound remaining after 30 mins by LC-MS analysis relative to control. The class given is ADME, Microsome. The following applies: read-out: Stability.
Data set [13] can be described thus: Metabolic stability in human liver microsomes assessed as parent compound remaining after 240 mins by LC-MS analysis relative to control. It counts as ADME, Microsome. The following applies: read-out: Stability.
For a further data set, the target named is CYP3A4 (Homo sapiens, UniProt P08684). Put plainly: Inhibition of human recombinant CYP3A4 expressed in baculovirus infected insect cells using BOMR as substrate at 10 uM in presence of NADPH by fluorimetric analysis relative to control. The class given is ADME. As to conditions: probe BOMR.
The target of data set [14] is Glycogen synthase kinase-3 alpha (Homo sapiens, UniProt P49840). Put plainly: Inhibition of human recombinant full length GSK3alpha using YRRAAVPPSPSLSRHSSPHQ(pS)EDEEE as substrate preincubated with enzyme for 10 mins followed by substrate and 25 uM ATP addition measured after 60 mins by ADP-Glo luminescence assay. The essentials: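 Recombinant human GSK3α at 0.50 ng/µL, 25 µM ATP, 0.2 µg/µL substrate G50-58, serial compound dilutions. Kinase was preincubated with compound 10 min at rt, then run 60 min at rt after substrate/ATP addition. ADP-Glo reagent 60 min, detection reagent 30 min, luminescence read. Uninhibited-kinase and ATP/substrate-only controls were included.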

Data set [15] in a line: Metabolic stability in human liver microsomes assessed as parent compound remaining after 10 mins by LC-MS analysis relative to control. The class given is ADME, Microsome. As to conditions: read-out: Stability.
A further data set deals with hERG (KCNH2) (Homo sapiens, UniProt Q12809). Put plainly: Inhibition of tracer Red binding to human ERG expressed in membranes at 10 uM after 4 hrs by fluorescence polarization assay relative to control. As to conditions: membranes expressing human ERG, probe tracer Red. For orientation: In fluorescence polarisation assays a small probe gives low polarisation when free and higher when bound to something large.

A short description of data set [16]: Solubility of the compound in PBS buffer at pH 7.8 after 1 hr by HPLC analysis. The class given is physicochemical.
Another data set concerns Blood. The data set can be described thus: Inhibition of LPS-induced TNFalpha production in human whole blood preincubated with compound for 15 mins followed by LPS addition measured after 2.5 hrs by ELISA. It counts as functional, tissue-based.

Converted amounts (≈) assume the structure as drawn.

The results in this text go back to ChEMBL document CHEMBL4393708, “Pyridinylimidazoles as dual glycogen synthase kinase 3β/p38α mitogen-activated protein kinase inhibitors” (Eur J Med Chem, 2019).

A word on the IC50: it is the concentration that inhibits the measured activity by half. As a reminder, the inhibition is the drop in the measured response relative to a control, in per cent. In general, solubility refers to the dissolved amount per volume that the medium holds. A low value points to a poorly soluble substance.

T1 sequence (P49841 whole entry): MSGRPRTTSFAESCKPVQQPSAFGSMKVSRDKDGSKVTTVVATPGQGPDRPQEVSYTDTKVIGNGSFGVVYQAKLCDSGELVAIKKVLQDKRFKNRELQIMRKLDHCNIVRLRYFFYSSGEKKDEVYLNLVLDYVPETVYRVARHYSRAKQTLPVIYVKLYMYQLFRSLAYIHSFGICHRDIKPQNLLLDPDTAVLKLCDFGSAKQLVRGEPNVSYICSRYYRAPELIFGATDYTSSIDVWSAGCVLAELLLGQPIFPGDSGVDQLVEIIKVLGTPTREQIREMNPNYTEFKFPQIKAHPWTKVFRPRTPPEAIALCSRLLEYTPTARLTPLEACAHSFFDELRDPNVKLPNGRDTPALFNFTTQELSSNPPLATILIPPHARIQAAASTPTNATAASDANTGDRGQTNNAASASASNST
Sequence of CYP3A4 (P08684 whole entry): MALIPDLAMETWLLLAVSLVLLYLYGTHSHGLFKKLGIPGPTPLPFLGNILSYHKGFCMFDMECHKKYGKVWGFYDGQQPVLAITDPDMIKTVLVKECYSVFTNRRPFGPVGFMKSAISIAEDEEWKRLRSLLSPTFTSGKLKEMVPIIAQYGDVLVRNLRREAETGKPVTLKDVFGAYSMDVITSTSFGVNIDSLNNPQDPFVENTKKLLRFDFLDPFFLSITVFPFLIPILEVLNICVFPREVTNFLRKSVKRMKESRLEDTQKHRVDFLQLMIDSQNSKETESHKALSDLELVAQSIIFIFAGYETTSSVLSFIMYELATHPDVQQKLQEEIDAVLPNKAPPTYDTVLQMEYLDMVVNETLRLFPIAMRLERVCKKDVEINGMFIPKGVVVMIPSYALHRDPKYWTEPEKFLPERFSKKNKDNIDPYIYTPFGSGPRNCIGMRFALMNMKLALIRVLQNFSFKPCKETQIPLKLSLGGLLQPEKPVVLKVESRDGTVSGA
Sequence of hERG (KCNH2) (Q12809 whole entry): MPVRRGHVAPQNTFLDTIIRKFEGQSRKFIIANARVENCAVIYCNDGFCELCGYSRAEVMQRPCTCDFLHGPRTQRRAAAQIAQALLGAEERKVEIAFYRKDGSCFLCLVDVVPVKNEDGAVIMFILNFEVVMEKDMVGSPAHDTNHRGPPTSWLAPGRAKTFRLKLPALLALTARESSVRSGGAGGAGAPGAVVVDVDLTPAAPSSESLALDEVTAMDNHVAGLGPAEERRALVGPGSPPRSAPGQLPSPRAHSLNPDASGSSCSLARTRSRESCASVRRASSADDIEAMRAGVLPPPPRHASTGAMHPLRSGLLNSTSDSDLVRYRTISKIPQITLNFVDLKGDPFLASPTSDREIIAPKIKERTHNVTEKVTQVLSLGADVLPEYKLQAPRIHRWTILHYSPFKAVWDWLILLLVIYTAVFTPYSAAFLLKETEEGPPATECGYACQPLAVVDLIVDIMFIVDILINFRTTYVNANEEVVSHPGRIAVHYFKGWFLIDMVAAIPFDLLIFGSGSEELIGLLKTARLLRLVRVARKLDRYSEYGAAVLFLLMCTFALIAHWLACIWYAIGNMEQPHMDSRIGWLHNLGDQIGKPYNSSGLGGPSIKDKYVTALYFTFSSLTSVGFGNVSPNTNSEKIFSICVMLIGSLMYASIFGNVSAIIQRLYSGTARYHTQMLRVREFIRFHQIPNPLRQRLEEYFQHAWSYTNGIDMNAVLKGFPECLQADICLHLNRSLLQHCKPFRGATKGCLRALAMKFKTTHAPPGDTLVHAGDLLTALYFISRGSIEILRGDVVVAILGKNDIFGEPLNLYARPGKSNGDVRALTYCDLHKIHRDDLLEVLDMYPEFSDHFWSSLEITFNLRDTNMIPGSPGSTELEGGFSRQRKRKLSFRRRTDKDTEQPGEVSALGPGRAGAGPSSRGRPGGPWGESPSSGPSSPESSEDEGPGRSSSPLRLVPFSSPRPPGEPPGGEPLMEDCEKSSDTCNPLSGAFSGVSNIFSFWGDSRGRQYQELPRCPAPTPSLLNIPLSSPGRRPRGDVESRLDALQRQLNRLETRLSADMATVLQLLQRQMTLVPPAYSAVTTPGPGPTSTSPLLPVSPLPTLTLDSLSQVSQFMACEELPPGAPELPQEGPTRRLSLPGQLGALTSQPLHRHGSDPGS
Sequence of CYP1A2 (P05177 whole entry): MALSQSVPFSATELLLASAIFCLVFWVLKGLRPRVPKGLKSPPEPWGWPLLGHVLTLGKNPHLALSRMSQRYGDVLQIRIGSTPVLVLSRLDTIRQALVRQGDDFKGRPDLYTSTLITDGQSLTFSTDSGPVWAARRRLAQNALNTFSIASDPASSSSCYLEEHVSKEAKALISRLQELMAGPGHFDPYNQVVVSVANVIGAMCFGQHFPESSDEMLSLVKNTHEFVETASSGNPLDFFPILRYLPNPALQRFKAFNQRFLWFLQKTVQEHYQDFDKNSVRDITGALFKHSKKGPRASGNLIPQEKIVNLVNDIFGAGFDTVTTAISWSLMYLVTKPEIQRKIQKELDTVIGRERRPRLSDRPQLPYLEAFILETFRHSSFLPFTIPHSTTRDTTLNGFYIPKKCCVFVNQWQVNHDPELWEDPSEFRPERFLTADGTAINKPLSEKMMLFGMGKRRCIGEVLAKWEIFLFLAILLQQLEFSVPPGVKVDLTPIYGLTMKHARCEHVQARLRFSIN
Sequence of Mitogen-activated protein kinase 14 (Q16539 whole entry): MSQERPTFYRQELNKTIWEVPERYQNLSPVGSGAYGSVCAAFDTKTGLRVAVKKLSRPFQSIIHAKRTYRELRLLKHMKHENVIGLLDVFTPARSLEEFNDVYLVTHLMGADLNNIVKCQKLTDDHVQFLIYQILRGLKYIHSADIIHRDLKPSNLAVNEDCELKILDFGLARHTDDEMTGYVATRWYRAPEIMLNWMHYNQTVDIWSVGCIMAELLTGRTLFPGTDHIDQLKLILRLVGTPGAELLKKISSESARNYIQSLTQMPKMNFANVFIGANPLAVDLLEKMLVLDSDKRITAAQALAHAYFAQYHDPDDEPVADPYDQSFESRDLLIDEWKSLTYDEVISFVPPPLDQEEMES
Sequence of Cytochrome P450 2C19 (P33261 whole entry): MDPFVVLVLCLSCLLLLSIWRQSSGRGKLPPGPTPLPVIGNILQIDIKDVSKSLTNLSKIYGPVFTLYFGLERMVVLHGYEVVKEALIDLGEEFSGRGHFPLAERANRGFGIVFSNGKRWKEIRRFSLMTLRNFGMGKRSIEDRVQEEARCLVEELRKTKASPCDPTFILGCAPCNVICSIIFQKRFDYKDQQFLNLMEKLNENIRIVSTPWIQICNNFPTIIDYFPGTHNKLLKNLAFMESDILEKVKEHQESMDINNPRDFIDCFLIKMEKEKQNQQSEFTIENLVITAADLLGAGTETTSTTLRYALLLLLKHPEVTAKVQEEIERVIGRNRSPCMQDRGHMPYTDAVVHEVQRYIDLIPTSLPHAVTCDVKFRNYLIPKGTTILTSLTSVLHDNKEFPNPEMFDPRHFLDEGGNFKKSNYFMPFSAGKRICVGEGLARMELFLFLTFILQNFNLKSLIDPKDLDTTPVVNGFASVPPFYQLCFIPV
Sequence of CYP2D6 (P10635 whole entry): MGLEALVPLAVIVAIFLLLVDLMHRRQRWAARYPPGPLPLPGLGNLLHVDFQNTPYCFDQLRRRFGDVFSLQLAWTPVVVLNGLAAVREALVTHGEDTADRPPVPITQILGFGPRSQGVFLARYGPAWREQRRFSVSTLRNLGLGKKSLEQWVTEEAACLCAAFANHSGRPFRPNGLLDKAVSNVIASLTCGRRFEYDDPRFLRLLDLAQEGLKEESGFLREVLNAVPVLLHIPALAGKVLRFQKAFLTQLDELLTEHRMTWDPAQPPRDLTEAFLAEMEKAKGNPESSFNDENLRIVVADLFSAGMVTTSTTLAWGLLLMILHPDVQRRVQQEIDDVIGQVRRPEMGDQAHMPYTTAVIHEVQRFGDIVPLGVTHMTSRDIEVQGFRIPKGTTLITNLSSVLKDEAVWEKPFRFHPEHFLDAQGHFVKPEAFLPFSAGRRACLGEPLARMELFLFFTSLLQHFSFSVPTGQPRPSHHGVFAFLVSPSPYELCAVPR
Sequence of CYP2C9 (P11712 whole entry): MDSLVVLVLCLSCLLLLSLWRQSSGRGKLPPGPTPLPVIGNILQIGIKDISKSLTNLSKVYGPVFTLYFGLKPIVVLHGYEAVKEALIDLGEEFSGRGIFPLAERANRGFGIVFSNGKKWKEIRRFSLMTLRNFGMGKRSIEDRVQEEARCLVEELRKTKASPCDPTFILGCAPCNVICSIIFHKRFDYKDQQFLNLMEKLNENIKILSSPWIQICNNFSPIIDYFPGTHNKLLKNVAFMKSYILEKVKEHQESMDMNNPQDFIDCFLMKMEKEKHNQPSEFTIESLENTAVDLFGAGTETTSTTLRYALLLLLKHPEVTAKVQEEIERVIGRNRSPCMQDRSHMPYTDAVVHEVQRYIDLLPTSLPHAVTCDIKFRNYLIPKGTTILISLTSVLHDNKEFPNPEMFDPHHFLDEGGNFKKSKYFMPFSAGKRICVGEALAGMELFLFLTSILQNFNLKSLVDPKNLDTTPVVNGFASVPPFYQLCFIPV
Sequence of Glycogen synthase kinase-3 alpha (P49840 whole entry): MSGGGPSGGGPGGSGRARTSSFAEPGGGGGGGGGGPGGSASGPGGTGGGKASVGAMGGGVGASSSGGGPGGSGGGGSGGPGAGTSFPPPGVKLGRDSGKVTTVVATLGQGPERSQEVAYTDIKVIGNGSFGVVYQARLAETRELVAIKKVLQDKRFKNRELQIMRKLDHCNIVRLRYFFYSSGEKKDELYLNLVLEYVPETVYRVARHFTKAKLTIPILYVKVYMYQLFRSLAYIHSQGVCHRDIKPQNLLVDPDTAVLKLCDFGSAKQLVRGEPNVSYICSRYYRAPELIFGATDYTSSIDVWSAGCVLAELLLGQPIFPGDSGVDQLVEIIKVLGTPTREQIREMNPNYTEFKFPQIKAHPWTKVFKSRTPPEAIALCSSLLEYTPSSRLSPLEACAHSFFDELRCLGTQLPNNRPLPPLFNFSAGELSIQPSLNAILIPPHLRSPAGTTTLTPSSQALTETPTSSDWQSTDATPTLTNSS

Consider `CSc1nc(-c2ccc(F)cc2)c(-c2ccnc(NC(=O)C3CC3)c2)[nH]1`, for which the remaining at 3 h in data set [1] worked out at 52.1%. In addition, the Ratio in data set [2] was found to be 0.5. Also, the IC50 is 18.5 to 40 nM in data set [3]; 174 nM in data set [4]; 423 nM in data set [10]; 24 nM in [11]; 300 nM in [14]; 541 nM in the data set with Blood. In data set [5], the t1/2 is reported as 190 min. For the same compound, the inhibition at 10 µM came to 77.7% on CYP2C9, 14.6% on CYP2D6, 88.4% on CYP1A2 and 75.6% at CYP3A4. Also, the remaining at 2 h in data set [6] stood at 65.9%. For the same compound, the remaining at 1 h in data set [7] came out at 81.8%. For the same compound, the remaining at 20 min in data set [8] turned out to be 97.9%. For the same compound, in data set [9], the Drug metabolism result was “Metabolite_Detected”. Further, the “inhibition (INH)” value at Cytochrome P450 2C19 is recorded as 56.1%. Moreover, the remaining at 0.5 h in [12] is 89.6%. Moreover, in data set [13], the remaining at 4 h worked out at 44%. Also, the remaining at 10 min in [15] was 98.8%. Besides, at hERG (KCNH2), the inhibition at 4 h, 10 µM was 30.1%. The compound further displayed a solubility at 1 h in data set [16] of 51 µg/mL (≈ 138 µM).
